Measured values: ChEMBL document CHEMBL3400028, “Evaluation of Aconitum diterpenoid alkaloids as antiproliferative agents” (2015)

Experiments:
Type in all cases: functional
DU-145 = experiment: Antiproliferative activity against human DU145 cells by sulforhodamine B assay
In short: (§1)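 Cells in RPMI 1640 (25 mM HEPES, 2 mM L-glutamine, 10% heat-inactivated FBS, antibiotics) at 37 °C, 5% CO2. Seeded at 3–5 × 10³/well with graded concentrations, paclitaxel as assay control, for 72 h. TCA-fixed, stained with 0.04% SRB, dye dissolved in 10 mM Tris, A515 read. GI50 is the concentration halving absorbance versus untreated cells; three or more experiments.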

KB = experiment: Antiproliferative activity against human KB cells by sulforhodamine B assay; in short: as §1
A549 = experiment: Antiproliferative activity against human A549 cells by sulforhodamine B assay; in short: as §1
[1] = Antiproliferative activity against multidrug-resistant P-gp expressing human KBVIN cells by sulforhodamine B assay
In short: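 Vincristine-resistant KB subline kept in 100 nM vincristine, then grown 7–10 days without it before testing. RPMI 1640 with 10% FBS, 37 °C, 5% CO2. 3–5 × 10³ cells/well exposed 72 h to a concentration series, paclitaxel as assay control. SRB staining after TCA fixation, A515 read. GI50 is the 50% absorbance reduction versus untreated cells; three or more experiments.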

[2] = Selectivity ratio of GI50 for human KB cells to GI50 for multidrug-resistant P-gp expressing human KBVIN cells
In short: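 Ratio of GI50 in parental KB to GI50 in P-gp-overexpressing KB-VIN. […] KB-VIN cells were grown 7–10 days without vincristine before the assay.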

SMILES	GI50 (DU-145)	GI50 (KB)	GI50 (A549)	GI50 [1]	RatioGI50 [2]
CCN1C[C@]2(COC)[C@H](O)C[C@H](OC)[C@@]34[C@@H]5C[C@@]6(O)[C@H](OC(=O)c7ccccc7)[C@@H]5[C@@](OC(C)=O)([C@@H]([C@H](OC)[C@H]23)[C@@H]14)[C@@H](O)[C@@H]6OC [ACONITINE]	> 20 µM	> 20 µM	> 20 µM	> 20 µM	>20
CCN1C[C@]2(C)CC[C@H](OC)[C@@]34[C@@H]5C[C@H]6[C@H](OC)[C@@H]5[C@@]5(C[C@@H]6OC)OCO[C@@]5([C@@H](OC(=O)c5cccc(C(F)(F)F)c5)[C@H]23)[C@@H]14	10 µM	10 µM	10 µM	10 µM	10
CCN1C[C@]2(COC)CC[C@H](O)[C@]34C1[C@@](O)([C@@H](OC)[C@H]23)[C@@]1(O)C[C@H](OC)[C@H]2C[C@@H]4[C@@H]1[C@H]2OC [DELSOLINE]	> 20 µM	> 20 µM	> 20 µM	> 20 µM	>20
C=C1[C@H]2C[C@@H]3C4N5C[C@]6(C)CCC[C@@]47[C@@H]6[C@@]5(O)C[C@]3([C@@H]1OC(=O)c1ccc([N+](=O)[O-])cc1)[C@H]7[C@H]2O	> 20 µM	> 20 µM	> 20 µM	> 20 µM	>20
C=C1[C@H]2C[C@@H]3C4N(C(=O)/C=C/c5ccccc5)C[C@]5(C)CCC[C@@]46[C@@H]5C(=O)C[C@]3([C@@H]1O)[C@H]6[C@H]2O (stereo not given in full)	> 20 µM	> 20 µM	> 20 µM	> 20 µM	>20
C=C1[C@H]2C[C@@H]3C4N5C[C@]6(C)CCC[C@@]47[C@@H]6[C@@H]5C[C@]3([C@@H]1O)[C@H]7[C@H]2OC(=O)c1ccccc1	> 20 µM	> 20 µM	> 20 µM	> 20 µM	>20
C=C1[C@H]2C[C@@H]3C4N5C[C@]6(C)CCC[C@@]47[C@@H]6[C@@]5(OC(=O)c4ccc(OC)cc4)C[C@]3([C@@H]1OC(=O)c1ccc(OC)cc1)[C@H]7[C@H]2O	> 20 µM	> 20 µM	> 20 µM	> 20 µM	>20
CCN1C[C@]2(COC(=O)c3ccccc3N)CC[C@H](OC)[C@]34C1[C@@](O)([C@@H](OC)[C@H]23)[C@@]1(O)C[C@H](OC)[C@H]2C[C@@H]4[C@@H]1[C@H]2OC(C)=O	> 20 µM	> 20 µM	> 20 µM	> 20 µM	>20
C=C1[C@H]2C[C@@H]3C4N5C[C@]6(C)CCC[C@@]47[C@@H]6[C@@H]5C[C@]3([C@@H]1O)[C@H]7[C@H]2OC(=O)c1cccc(C(F)(F)F)c1	> 20 µM	> 20 µM	> 20 µM	> 20 µM	>20
CCN1C[C@]2(COC)CC[C@H](OC(=O)c3ccc(C(F)(F)F)cc3)[C@]34C1[C@@](O)([C@@H](OC)[C@H]23)[C@@]1(O)C[C@H](OC)[C@H]2C[C@@H]4[C@@H]1[C@H]2O	> 20 µM	> 20 µM	> 20 µM	> 20 µM	>20
C=C1[C@H]2C[C@@]3([C@@H]1OC(=O)c1ccccc1)[C@@H](C[C@@H]2OC(=O)c1ccccc1)[C@@]12C4[C@@H]3C[C@@H]1[C@@](C)(CC[C@@H]2OC(=O)c1ccccc1)CN4CC	> 20 µM	> 20 µM	> 20 µM	> 20 µM	>20
C=C1[C@H]2C[C@@H]3C4N5C[C@]6(C)CCC[C@@]47[C@@H]6[C@@H]5C[C@]3([C@@H]1OC(C)=O)[C@H]7[C@H]2OC(C)=O	> 20 µM	> 20 µM	> 20 µM	> 20 µM	>20
C=C1[C@H]2C[C@H]3C4N5C[C@]6(C)CCC[C@]47[C@H]([C@H]2OC(=O)c2ccc(OC)c(OC)c2)C3(C[C@]5(O)[C@H]67)[C@@H]1O	10 µM	10 µM	10 µM	10 µM	10
C=C1[C@H]2C[C@@H]3C4N5C[C@]6(C)CCC[C@@]47[C@@H]6[C@@H]5C[C@]3([C@@H]1OC(=O)c1ccc(OC)cc1)[C@H]7[C@H]2OC(=O)c1ccc(OC)cc1	7.1 µM	5.3 µM	6.7 µM	5.2 µM	1
CCN1C[C@]2(COC)CC[C@H](OC)[C@]34C1C([C@H](OC)[C@H]23)[C@]1(OC(C)=O)[C@H]2[C@@H](OC(=O)c3ccc(OC)cc3)[C@](O)(C[C@H]24)[C@@H](OC)[C@@H]1O [DEOXYJESACONITINE]	> 20 µM	> 20 µM	> 20 µM	> 20 µM	>20
C=C1[C@@H](O)[C@]23C[C@@H]1[C@@H](OC(=O)c1ccccc1)C[C@H]2[C@@]12C4C3C[C@@H]1[C@@](C)(CC[C@H]2O)CN4CC	> 20 µM	> 20 µM	> 20 µM	> 20 µM	>20
C=C1[C@H]2C[C@@H]3C4N5C[C@]6(C)CCC[C@@]47[C@@H]6[C@@]5(O)C[C@]3([C@@H]1O)[C@H]7[C@H]2OC(=O)c1cccc(C(F)(F)F)c1	7.7 µM	8.9 µM	6.8 µM	6.2 µM	1.5
COC[C@]12CC[C@H](O)[C@]34C(NC1)[C@@](O)([C@@H](OC)[C@H]23)[C@@]1(O)C[C@H](OC)[C@H]2C[C@@H]4[C@@H]1[C@H]2OC	> 20 µM	> 20 µM	> 20 µM	> 20 µM	>20
CCN1C[C@]2(COC)CC[C@H](O)[C@]34C1[C@@](O)([C@@H](OC)[C@H]23)[C@@]1(O)C[C@H](OC)[C@H]2C[C@@H]4[C@@H]1[C@H]2OC(C)=O	> 20 µM	> 20 µM	> 20 µM	> 20 µM	>20
C=C1[C@H]2C[C@@]3(C4C[C@@H]5C6(C)CCC7O[C@H]6N(CC)C4C75[C@@H]3C[C@@H]2OC(C)=O)[C@@H]1OC(C)=O	> 20 µM	> 20 µM	> 20 µM	> 20 µM	>20
C=C1[C@H]2C[C@@H]3C4N5C[C@]6(C)CCC[C@@]47[C@@H]6[C@@]5(O)C[C@]3([C@@H]1OC(=O)/C=C/c1ccccc1)[C@H]7[C@H]2O	> 20 µM	> 20 µM	> 20 µM	> 20 µM	>20
CCN1C[C@]2(COC)CC[C@H](OC)[C@]34C1[C@@](O)([C@@H](OC)[C@H]23)[C@@]1(O)C[C@H](OC)[C@H]2C[C@@H]4[C@@H]1[C@H]2OC(C)=O	> 20 µM	> 20 µM	> 20 µM	> 20 µM	>20
C=C1[C@H]2C[C@@H]3C4N5C[C@]6(C)CCC[C@@]47[C@@H]6[C@@]5(O)C[C@]3([C@@H]1O)[C@H]7[C@H]2OC(c1ccccc1)(c1ccccc1)c1ccccc1	6 µM	6.6 µM	6.4 µM	5.2 µM	1.3
C=C1[C@H]2C[C@@H]3C4N5C[C@]6(C)CCC[C@@]47[C@@H]6[C@@H]5C[C@]3([C@@H]1OC(=O)c1ccccc1)[C@H]7[C@H]2OC(=O)c1ccccc1	9.3 µM	6 µM	8.4 µM	7.5 µM	0.8
C=C1[C@H]2C[C@@H]3C4N5C[C@]6(C)CCC[C@@]47[C@@H]6[C@@H]5C[C@]3([C@@H]1O)[C@H]7[C@H]2OC(=O)c1ccccc1C(F)(F)F	> 20 µM	> 20 µM	> 20 µM	> 20 µM	>20
C=C1[C@H]2C[C@H]3C4N5C[C@]6(C)CCC[C@]47[C@H]([C@H]2OC(=O)c2ccc(OC)cc2)C3(C[C@]5(O)[C@H]67)[C@@H]1O	10 µM	10 µM	10 µM	10 µM	10
C=C1[C@H]2C[C@H]3C4N5C[C@]6(C)CCC[C@]47[C@H]([C@H]2OC(=O)c2ccccc2)C3(C[C@]5(OC(=O)c2ccccc2)[C@H]67)[C@@H]1O	10 µM	10 µM	10 µM	10 µM	10
CCN1C[C@]2(COC)[C@H](O)C[C@H](OC)[C@]34C1[C@H]([C@H](OC)[C@H]23)[C@]1(OC(C)=O)[C@H]2[C@@H](OC(=O)c3ccc(OC)cc3)[C@](O)(C[C@H]24)[C@@H](OC)[C@@H]1O	> 20 µM	> 20 µM	> 20 µM	> 20 µM	>20
C=C1[C@H]2C[C@@H]3C4N5C[C@]6(C)CCC[C@@]47[C@@H]6[C@@]5(O)C[C@]3([C@@H]1OC(=O)c1cccnc1)[C@H]7[C@H]2O	> 20 µM	> 20 µM	> 20 µM	> 20 µM	>20
